Measurements: ChEMBL document CHEMBL1275434, “In vitro evaluation of CBR-2092, a novel rifamycin-quinolone hybrid antibiotic: studies of the mode of action in Staphylococcus aureus” (Antimicrob Agents Chemother, 2008)
In brackets after ≈: the same amount, converted by molar mass. Activity calls are given as the source filed them. The calls are words filed in the database; no cut-off is given here.

What was measured:
Staphylococcus aureus [1] = experiment: Antimicrobial activity against Staphylococcus aureus CB809 harboring rpoB H481Y and parC S80F mutant genes by broth microdilution method
Staphylococcus aureus [2] = experiment: Antimicrobial activity against Staphylococcus aureus CB812 harboring rpo B H481Y and gyrA S84L mutant genes by broth microdilution method; format: functional
Procedure, shortened: (§1)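 CLSI broth microdilution MIC in cation-adjusted Mueller-Hinton (MHII) broth supplemented with 0.002% (vol/vol) polysorbate 80, included to limit compound loss to plastic surfaces.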

Staphylococcus aureus [3] = experiment: Antimicrobial activity against Staphylococcus aureus CB190 by broth microdilution method; format: functional
Staphylococcus aureus [4] = experiment: Antimicrobial activity against Staphylococcus aureus CB808 harboring quinolone-resistant parC S80F mutant gene by broth microdilution method; format: functional
Procedure, shortened: as §1

Staphylococcus aureus [5] = experiment: Antimicrobial activity against Staphylococcus aureus CB814 harboring fluoroquinolone-resistant gyrA S84L and parC S80F mutant genes by broth microdilution method; format: functional
Procedure, shortened: as §1

Staphylococcus aureus [6] = experiment: Antimicrobial activity against Staphylococcus aureus CB811 harboring quinolone-resistant gyrA S84L mutant gene by broth microdilution method; format: functional
Procedure, shortened: as §1

Staphylococcus aureus [7] = experiment: Antimicrobial activity against Staphylococcus aureus CB370 harboring rifampin-resistant rpoB H481Y mutant gene by broth microdilution method; format: functional
Procedure, shortened: as §1

Staphylococcus aureus [8] = experiment: Antimicrobial activity against Staphylococcus aureus CB815 harboring rpoB H481Y, gyrA S84L and parC S80F mutant genes by broth microdilution method
Staphylococcus aureus [9] = experiment: Activity at Staphylococcus aureus wild-type DNA topoisomerase 4 subunit ParC
Procedure, shortened: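 Recombinant S. aureus topoisomerase IV (wild-type ParC with ParE; specific activity 25 to 30 U per μg). Stopped with SDS/proteinase K. Linear DNA quantified on gel; CC50 is the mean of two or more assays.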

Staphylococcus aureus [10] = experiment: Activity at Staphylococcus aureus DNA topoisomerase 4 subunit ParC S80F mutant
Staphylococcus aureus [11] = experiment: Activity at Staphylococcus aureus wild-type GyrA
Procedure, shortened: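 Recombinant S. aureus gyrase (wild-type GyrA with His-tagged GyrB; 250 U per μg). SDS/proteinase K stop. Gel quantitation of linear cleavage product gave CC50, the mean of two or more assays.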

[12] = test system: DNA gyrase subunit A (Staphylococcus aureus), P20831 [S84L]; experiment: Activity at Staphylococcus aureus wild-type GyrA S84L mutant
Staphylococcus aureus [13] = experiment: Antimicrobial activity against rifampin-sensitive Staphylococcus aureus CB190 harboring rpoB D471G mutant gene by broth microdilution method; format: functional
Procedure, shortened: as §1

Staphylococcus aureus [14] = experiment: Inhibition of DNA synthesis in Staphylococcus aureus CB190 assessed as decrease in [methyl-3H]thymidine incorporation at 2 ug/ml; format: functional, organism-based
Staphylococcus aureus [15] = experiment: Antimicrobial activity against Staphylococcus aureus CB370 harboring rpoB H481Y mutant gene; format: functional
Staphylococcus aureus [16] = experiment: Antimicrobial activity against Staphylococcus aureus CB1947 harboring rpoB H481Y, gyrA S84L, E697 deficient gyrA, parC G167V mutant genes selected after CBR-2092 exposure for 20 days; details: CB1947, 480 h
Staphylococcus aureus [17] = experiment: Antimicrobial activity against rifampin-sensitive Staphylococcus aureus CB190 harboring rpo BH481D mutant gene by broth microdilution method; format: functional
Procedure, shortened: as §1

Staphylococcus aureus [18] = experiment: Inhibition of protein synthesis in Staphylococcus aureus CB190 assessed as decrease in L-[3,4,5-3H]leucine incorporation at 2 ug/ml; format: functional, organism-based
Staphylococcus aureus [19] = experiment: Antimicrobial activity against rifampin-sensitive Staphylococcus aureus CB190 by broth microdilution method; format: functional
Procedure, shortened: as §1

Staphylococcus aureus [20] = experiment: Inhibition of DNA synthesis in rifamycin-resistant Staphylococcus aureus CB370 harboring rpoB H481Y mutant gene assessed as decrease in [methyl-3H]thymidine incorporation at 2 ug/ml; format: functional, organism-based
Procedure, shortened: (§2)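 Macromolecular synthesis time course in S. aureus, measuring incorporation of [methyl-3H]thymidine (DNA), [5,6-3H]uridine (RNA) or [2,3-3H]D-alanine (cell wall). At each time point, incorporation is expressed as percent of the DMSO-treated control culture. Incorporation at time zero is set to 100%.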

Staphylococcus aureus [21] = experiment: Inhibition of RNA synthesis in quinolone-resistant Staphylococcus aureus CB814 harboring gyrA S84L and parC S80F mutant genes assessed as [5,6-3H]uridine incorporation at 2 ug/ml; format: functional, organism-based
Procedure, shortened: as §2

Staphylococcus aureus [22] = experiment: Antimicrobial activity against rifampin-sensitive Staphylococcus aureus CB190 harboring rpoB E473 mutant gene by broth microdilution method; format: functional
Procedure, shortened: as §1

Staphylococcus aureus [23] = experiment: Inhibition of cell wall synthesis in quinolone-resistant Staphylococcus aureus CB814 harboring gyrA S84L and parC S80F mutant genes assessed as [2,3-3H]D-alanine incorporation at 2 ug/ml; format: functional, organism-based
Procedure, shortened: as §2

Staphylococcus aureus [24] = experiment: Antimicrobial activity against Staphylococcus aureus CB1887 harboring rpoB R484H, L520 deficient gyrA, […], R236 duplicated parC and parC H103Y mutant genes selected after ABT-719 exposure for 20 days; format: functional; details: CB1887, 480 h
Staphylococcus aureus [25] = experiment: Antimicrobial activity against Staphylococcus aureus CB1953 harboring rpoB H481Y, gyrA S84L, gyrA V598I, parC S80F, parC R570H mutant genes selected after CBR-2092 exposure for 7 days; format: functional; details: CB1953, 168 h
Staphylococcus aureus [26] = experiment: Antimicrobial activity against rifampin-sensitive Staphylococcus aureus CB190 harboring rpoB H481Y mutant gene by broth microdilution method; format: functional
Procedure, shortened: as §1

Staphylococcus aureus [27] = experiment: Inhibition of RNA synthesis in Staphylococcus aureus CB190 assessed as decrease in [5,6-3H]uridine incorporation at 2 ug/ml; format: functional, organism-based
Staphylococcus aureus [28] = experiment: Antimicrobial activity against rifampin-sensitive Staphylococcus aureus CB190 harboring rpoB D471Y mutant gene by broth microdilution method; format: functional
Procedure, shortened: as §1

Staphylococcus aureus [29] = experiment: Antimicrobial activity against rifampin-sensitive Staphylococcus aureus CB190 harboring rpoB Q468L mutant gene by broth microdilution method; format: functional
Procedure, shortened: as §1

Staphylococcus aureus [30] = experiment: Antimicrobial activity against Staphylococcus aureus CB1952 harboring rpoB S486L, gyrA […], gyrA E88Q, gyrA G532S, parC S80F, parC E84L mutant genes selected after CBR-2092 exposure for 21 days; format: functional; details: CB1952, 504 h
Staphylococcus aureus [31] = experiment: Antimicrobial activity against rifampin-sensitive Staphylococcus aureus CB190 harboring rpoB A477V mutant gene by broth microdilution method; format: functional
Procedure, shortened: as §1

Staphylococcus aureus [32] = experiment: Antimicrobial activity against rifampin-sensitive Staphylococcus aureus CB190 harboring rpoB H472 mutant gene by broth microdilution method; format: functional
Procedure, shortened: as §1

Staphylococcus aureus [33] = experiment: Inhibition of cell wall synthesis in Staphylococcus aureus CB190 assessed as decrease in [2,3-3H]D-alanine incorporation at 2 ug/ml; format: functional, organism-based
Staphylococcus aureus [34] = experiment: Antimicrobial activity against rifampin-sensitive Staphylococcus aureus CB190 harboring rpoB N474K mutant gene by broth microdilution method; format: functional
Procedure, shortened: as §1

Staphylococcus aureus [35] = experiment: Antimicrobial activity against Staphylococcus aureus CB1954 harboring rpoB H481Y, gyrA S84L, K809 deficient gyrA, parC S80F, parC A523D mutant genes selected after CBR-2092 exposure for 7 days; format: functional; details: CB1954, 168 h
Procedure, shortened: as §1

Staphylococcus aureus [36] = experiment: Inhibition of protein synthesis in quinolone-resistant Staphylococcus aureus CB814 harboring gyrA S84L and parC S80F mutant genes assessed as L-[3,4,5-3H]leucine incorporation at 2 ug/ml; format: functional, organism-based
Procedure, shortened: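 Time-course radiolabel incorporation in S. aureus cultures with test agent. Precursors: [methyl-3H]thymidine (DNA), [5,6-3H]uridine (RNA), L-[3,4,5-3H]leucine (protein), [2,3-3H]D-alanine (cell wall). At each time point, incorporation with agent is expressed relative to the DMSO-treated control culture as percent incorporation. Time-zero incorporation is set to 100%.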

Staphylococcus aureus [37] = experiment: Antimicrobial activity against rifampin-sensitive Staphylococcus aureus CB190 harboring rpoB Q468K mutant gene by broth microdilution method; format: functional
Procedure, shortened: as §1

Staphylococcus aureus [38] = experiment: Antimicrobial activity against Staphylococcus aureus CB1884; format: functional
Staphylococcus aureus [39] = experiment: Antimicrobial activity against rifampin-sensitive Staphylococcus aureus CB190 harboring rpoB H481N mutant gene by broth microdilution method; format: functional
Procedure, shortened: as §1

Staphylococcus aureus [40] = experiment: Inhibition of DNA synthesis in quinolone-resistant Staphylococcus aureus CB814 harboring gyrA S84L and parC S80F mutant genes assessed as [methyl-3H]thymidine incorporation at 2 ug/ml; format: functional, organism-based
Procedure, shortened: as §2

## C[C@H]1COc2c(N3CCN(C)CC3)c(F)cc3c(=O)c(C(=O)O)cn1c23.C[C@H]1COc2c(N3CCN(C)CC3)c(F)cc3c(=O)c(C(=O)O)cn1c23.O [LEVOFLOXACIN]
Staphylococcus aureus [1]
  MIC: 1 µg/mL
Staphylococcus aureus [2]
  MIC: 0.25 µg/mL
Staphylococcus aureus [3]
  MIC: 0.25 µg/mL
Staphylococcus aureus [4]
  MIC: 1 µg/mL
Staphylococcus aureus [5]
  MIC: 8 µg/mL
Staphylococcus aureus [6]
  MIC: 0.25 µg/mL
Staphylococcus aureus [7]
  MIC: 0.25 µg/mL
Staphylococcus aureus [8]
  MIC: 8 µg/mL

## Cc1c(N2CC[C@@H](N)C2)c(F)cn2c(=O)c(C(=O)O)cc(C3CC3)c12
Staphylococcus aureus [1]
  MIC: 0.03 µg/mL (≈ 0.0869 µM)
Staphylococcus aureus [2]
  MIC: 0.03 µg/mL (≈ 0.0869 µM)
Staphylococcus aureus [3]
  MIC: 0.015 µg/mL (≈ 0.0434 µM)
Staphylococcus aureus [9]
  CC50: 60 nM
Staphylococcus aureus [4]
  MIC: 0.03 µg/mL (≈ 0.0869 µM)
Staphylococcus aureus [10]
  CC50: 1100 nM
Staphylococcus aureus [5]
  MIC: 0.5 µg/mL (≈ 1.45 µM)
Staphylococcus aureus [11]
  CC50: 90 nM
Staphylococcus aureus [6]
  MIC: 0.03 µg/mL (≈ 0.0869 µM)
Staphylococcus aureus [7]
  MIC: 0.015 µg/mL (≈ 0.0434 µM)
Staphylococcus aureus [8]
  MIC: 0.25 µg/mL (≈ 0.724 µM)
[12]
  CC50: 900 nM

## O=C(O)c1cn(C2CC2)c2cc(N3CCNCC3)c(F)cc2c1=O [CIPROFLOXACIN]
Staphylococcus aureus [1]
  MIC: 2 µg/mL (≈ 6.04 µM)
Staphylococcus aureus [2]
  MIC: 0.25 µg/mL (≈ 0.754 µM)
Staphylococcus aureus [13]
  MIC: 0.25 µg/mL (≈ 0.754 µM)
Staphylococcus aureus [14]
  Activity: Active
Staphylococcus aureus [15]
  MIC: 0.25 µg/mL (≈ 0.754 µM)
Staphylococcus aureus [16]
  MIC: 2 µg/mL (≈ 6.04 µM)
Staphylococcus aureus [17]
  MIC: 0.25 µg/mL (≈ 0.754 µM)
Staphylococcus aureus [18]
  Activity: Active
Staphylococcus aureus [3]
  MIC: 0.25 µg/mL (≈ 0.754 µM)
Staphylococcus aureus [19]
  MIC: 0.25 µg/mL (≈ 0.754 µM)
Staphylococcus aureus [20]
  Activity: Active
Staphylococcus aureus [9]
  CC50: 400 nM
Staphylococcus aureus [21]
  Activity: inactive
Staphylococcus aureus [22]
  MIC: 0.25 µg/mL (≈ 0.754 µM)
Staphylococcus aureus [23]
  Activity: inactive
Staphylococcus aureus [24]
  MIC: 64 µg/mL (≈ 193 µM)
Staphylococcus aureus [25]
  MIC: 64 µg/mL (≈ 193 µM)
Staphylococcus aureus [26]
  MIC: 0.25 µg/mL (≈ 0.754 µM)
Staphylococcus aureus [27]
  Activity: Active
Staphylococcus aureus [28]
  MIC: 0.5 µg/mL (≈ 1.51 µM)
Staphylococcus aureus [29]
  MIC: 0.25 µg/mL (≈ 0.754 µM)
Staphylococcus aureus [4]
  MIC: 2 µg/mL (≈ 6.04 µM)
Staphylococcus aureus [30]
  MIC: 64 µg/mL (≈ 193 µM)
Staphylococcus aureus [31]
  MIC: 0.25 µg/mL (≈ 0.754 µM)
Staphylococcus aureus [10]
  CC50: 31000 nM
Staphylococcus aureus [32]
  MIC: 0.25 µg/mL (≈ 0.754 µM)
Staphylococcus aureus [33]
  Activity: Active
Staphylococcus aureus [11]
  CC50: 4600 nM
Staphylococcus aureus [34]
  MIC: 0.25 µg/mL (≈ 0.754 µM)
Staphylococcus aureus [35]
  MIC: 64 µg/mL (≈ 193 µM)
Staphylococcus aureus [6]
  MIC: 0.25 µg/mL (≈ 0.754 µM)
Staphylococcus aureus [36]
  Activity: inactive
Staphylococcus aureus [37]
  MIC: 0.25 µg/mL (≈ 0.754 µM)
Staphylococcus aureus [38]
  MIC: 8 µg/mL (≈ 24.1 µM)
Staphylococcus aureus [7]
  MIC: 0.25 µg/mL (≈ 0.754 µM)
Staphylococcus aureus [39]
  MIC: 0.25 µg/mL (≈ 0.754 µM)
Staphylococcus aureus [40]
  Activity: inactive
[12]
  CC50: > 150000 nM
